The entries come from a sample that favours hits as a whole.
IDH1 R132H inh: blocks human IDH1 R132H reductase activity; inhibition, % at 10 µM; hit rate 0.18% among 70,000; diaphorase/resazurin fluorescence, 60 min; O75874; in the data active = inhibition above about 34%; inconclusive = no clear call, values can overlap the other calls; inactive = below about 11%;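 note: 0% = DMSO and 100% = no enzyme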
Target sequence (O75874 whole entry R132H): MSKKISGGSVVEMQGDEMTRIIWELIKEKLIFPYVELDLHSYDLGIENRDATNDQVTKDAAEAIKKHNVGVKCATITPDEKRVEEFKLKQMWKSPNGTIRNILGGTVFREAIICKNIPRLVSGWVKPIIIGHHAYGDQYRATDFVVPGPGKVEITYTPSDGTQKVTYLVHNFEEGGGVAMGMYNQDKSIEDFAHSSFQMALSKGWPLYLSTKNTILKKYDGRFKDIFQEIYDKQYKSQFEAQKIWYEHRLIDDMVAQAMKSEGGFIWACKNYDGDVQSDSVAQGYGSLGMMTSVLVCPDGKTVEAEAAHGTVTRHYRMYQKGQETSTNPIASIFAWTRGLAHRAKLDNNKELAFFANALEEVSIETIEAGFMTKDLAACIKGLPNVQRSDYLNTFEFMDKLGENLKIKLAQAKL
KDM4C inh: inhibitors of human demethylase GASC-1 KDM4C; inhibition, % at 12.5 µM; GST-KDM4C 2-372, H3K9me3 peptide, LANCE TR-FRET; AID 720574; hit rate 0.15% among 96,000;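 active = mean replicate inhibition above about 25%, with at least 55% of replicates also reaching it, limit read from the data, passing the limit was not always enough; inconclusive = only one of those two conditions met; inactive = neither condition met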
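Material: GST-tagged GASC-1 (JMJD2C) catalytic fragment, aa 2-372 / Quantity: enzyme final amount 10 nM / Medium: HEPES buffer, pH 7.5, plus ascorbate / Doses: one test concentration per compound / Incubation: 30 min reaction, 60 min detection, RT / Measured by: LANCE TR-FRET / Read-out: inhibition from TR-FRET ratio decrease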
T cruzi growth-1: inhibitors of T. cruzi proliferation; T. cruzi beta-gal in NIH3T3, GalScreen luminescence, 90 h; inhibition, % at 8.34 µM; hit rate 5.9% among 77,000;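 active = mean inhibition above about 93%, with at least 55% of replicates each passing it, limit read from the data, passing the limit was not always enough; inconclusive = only one of those two conditions holds; inactive = neither condition holds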
T cruzi growth-2: inhibitors of T. cruzi proliferation | shares compounds with T cruzi growth-1 | T. cruzi beta-gal in NIH3T3, GalScreen luminescence, 90 h | inhibition, % at 8.35 µM | hit rate 72% among 5,600;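 active = mean replicate inhibition above about 95% and at least 55% of replicates individually reaching it, limit read from the data; inconclusive = only one of the two criteria is met; inactive = neither criterion is met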
T cruzi growth-3: Trypanosoma cruzi proliferation inhibition. hit rate 21% among 5,600. shares compounds with T cruzi growth-1. T. cruzi beta-gal in NIH3T3, GalScreen luminescence, 90 h. inhibition, % at 2.09 µM;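 active = mean inhibition above about 95%, with at least 55% of replicates also reaching it, limit read from the data; inconclusive = meets just one of the two conditions; inactive = meets neither condition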;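 note: plate controls were neutral control median for no effect and positive control median for full effect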
3T3 cytotox: NIH/3T3 (mouse) viability loss | hit rate 14% among 5,600 | shares compounds with T cruzi growth-1 | cytotoxicity (signal decrease), % at 8.35 µM | NIH/3T3 viability, CellTiter-Glo ATP luminescence, 90 h | AID 651742;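 active = mean signal decrease across replicates above about 35% based on untreated-well scatter, with enough replicates individually passing, limit read from the data; inconclusive = no rule stated though some were filed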;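 note: 0% = median of neutral control wells and 100% = median of positive control wells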
NIH3T3 tox 2: NIH/3T3 (mouse) viability loss | inhibition, % at 24.9 µM | shares compounds with T cruzi growth-1 | NIH/3T3 viability, CellTiter-Glo ATP luminescence, 90 h | hit rate 56% among 5,600;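 active = mean loss of cell viability signal at or above a set limit, and enough replicates individually reaching it; inconclusive = meets only the mean limit or only the replicate share; inactive = meets neither condition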;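 note: 0% = median of neutral control wells and 100% = median of positive control wells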
* = called active by the depositor; ? = inconclusive; · = no result given; + = active, no number.

SMILES | IDH1 R132H inh | KDM4C inh | T cruzi growth-1 | T cruzi growth-2 | T cruzi growth-3 | 3T3 cytotox | NIH3T3 tox 2
C[C@@H]1CCCCO[C@H](CN(C)S(=O)(=O)c2cccs2)[C@H](C)CN([C@@H](C)CO)C(=O)c2cc(NC(=O)NC3CCCCC3)ccc2O1 | 2 | · | 100* | 105* | 35 | -4 | 5
C[C@@H]1CN([C@@H](C)CO)C(=O)c2cc(NC(=O)NC3CCCCC3)ccc2O[C@@H](C)CCCCO[C@@H]1CN(C)Cc1ccccc1 | · | 17 | -69 | · | · | · | ·
CCC(=O)N(C)C[C@@H]1Oc2cc(C#CCC(C)C)ccc2S(=O)(=O)N([C@@H](C)CO)C[C@H]1C | 1 | 0 | 51 | · | · | · | ·
C[C@H]1CN([C@@H](C)CO)S(=O)(=O)c2ccc(/C=C/c3ccccc3)cc2O[C@H]1CN(C)C(=O)c1ccc2c(c1)OCO2 | 0 | -2 | ? | 103* | 93 | 33 | ?
O=C(NCC[C@H]1CC[C@H](NC(=O)C2CCC2)[C@@H](CO)O1)c1cnccn1 | -1 | 0 | 52 | · | · | · | ·
C[C@@H]1CN([C@H](C)CO)C(=O)Cc2cc(NC(=O)Cc3cn(C)c4ccccc34)ccc2O[C@H]1CN(C)Cc1ccc(-c2ccccc2)cc1 | -1 | 2 | 83 | · | · | · | ·
CC(C)(CO)NCC(O)COc1ccccc1Cl (stereo unspecified) | 4 | · | · | · | · | · | ·
N#Cc1cccc(-c2ccc([C@H]3[C@@H](CO)N4CCCCN(C(=O)Nc5cccc(F)c5)C[C@@H]34)cc2)c1 | · | -1 | 123* | 105* | 89 | 4 | -2
COc1ccc(C#Cc2ccc3c(c2)[C@@H]2[C@@H](CCN2C(=O)C2CCC2)[C@@H](CO)N3)cc1 | · | 4 | · | · | · | · | ·
COc1cccc(-c2ccc([C@@H]3[C@H](CO)N4CCCCN(Cc5cncnc5)C[C@@H]34)cc2)c1 | · | 0 | -18 | · | · | · | ·
C[C@@H](O)C#Cc1ccc2c(c1)O[C@H](CN(C)Cc1ccccn1)[C@@H](C)CN([C@@H](C)CO)S2(=O)=O | 4 | 1 | 12 | · | · | · | ·
O=C(O)C1CC=CCC1C(=O)Nc1ccc(S(=O)(=O)N2CCc3ccccc32)cc1 (stereo unspecified) | 3 | · | · | · | · | · | ·
O=C(Nc1ccc(F)cc1)N1CCCCN2[C@@H](CO)[C@H](c3ccc(C#CC4CC4)cc3)[C@@H]2C1 | · | 1 | 53 | · | · | · | ·
COc1ccc(C#Cc2ccc([C@H]3[C@@H](CO)N4CCCCN(C(=O)Nc5ccc(F)cc5)C[C@@H]34)cc2)cc1 | · | -3 | 107* | 104* | 104* | 14 | 24
COc1ccc(NC(=O)Nc2ccc3c(c2)C(=O)N([C@@H](C)CO)C[C@@H](C)[C@@H](CN(C)Cc2ccccc2)OCCCC[C@@H](C)O3)cc1 | 2 | -2 | 92 | · | · | · | ·
N#C[C@@H]1[C@H](c2ccc(C#Cc3cccc(F)c3)cc2)[C@@H](CO)N1C(=O)C1CC1 | · | 0 | ? | 101* | 95 | 3 | 71*
C[C@@H]1CCCCO[C@@H](CN(C)Cc2ccc(Cl)c(Cl)c2)[C@H](C)CN([C@@H](C)CO)C(=O)c2cc(NS(=O)(=O)c3cccs3)ccc2O1 | · | -1 | ? | 96* | 108* | 118* | 103*
CO[C@@H]1CN(C)C(=O)c2cc(NC(=O)C3CC3)ccc2OC[C@H](C)N(Cc2cc(F)ccc2F)C[C@H]1C | 0 | -1 | 109* | 80 | 39 | -2 | -3
COC1CC(OC(O)C(O)C(O)C(O)C(O)CO)c2c(cc3cc(C)oc(=O)c3c2O)OC1=O (stereo unspecified) | 0 | · | · | · | · | · | ·
COC(=O)c1ccc(-n2c(CCC(=O)O)ccc2-c2ccc(Br)cc2)cc1 | 1 | · | · | · | · | · | ·
CN(C)C(=O)c1ccc(-c2ccc([C@H]3[C@H]4CN(C(=O)C5CCCC5)CCCCN4[C@H]3CO)cc2)cc1 | · | · | 32 | · | · | · | ·
Cc1ccc(S(=O)(=O)N(C)C[C@@H]2OCCCC[C@@H](C)Oc3ccc(NC(=O)C4CCCCC4)cc3C(=O)N([C@H](C)CO)C[C@@H]2C)cc1 | · | -1 | 11 | · | · | · | ·
C[C@H]1CN([C@@H](C)CO)S(=O)(=O)c2ccc(Br)cc2O[C@@H]1CN(C)S(=O)(=O)c1ccc(F)cc1 | -1 | -2 | 90 | · | · | · | ·
COc1ccc(NC(=O)N2CCCCN3[C@@H](CO)[C@H](c4ccc(C#CCC(C)C)cc4)[C@@H]3C2)cc1 | · | -5 | 114* | 98* | 106* | 118* | 103*
COc1cccc(C(=O)Nc2ccc3c(c2)OC[C@H](C)N(CCc2ccccc2)C[C@H](C)[C@H](OC)CN(C)C3=O)c1 | 0 | 2 | 36 | · | · | · | ·
